A short description of the assay: yeast growth toxicity, wild-type and mutant, primary screen, cytotoxicity control for eIF2B function restoration project, wild-type and eIF2Bepsilon R284H mutant, A595 (AID 685).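 Also: 0% = untreated cell controls and 100% = YPD media blanks without cells.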 The following applies: A595 turbidity, 16 h, stronger effect = higher value, screened at 25 µM (by protocol). In outline:
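Schedule: 16 h growth with compound, 30 °C. System: yeast, wild-type or eIF2Bepsilon-R284H mutant. Doses: one dose, 25 µM compound[…]. Buffer or medium: YPD. Signal: turbidity measured as absorbance at 595 nm. Read-out basis: growth inhibition (%) versus cell controls and blanks.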

The mark [1] stands for this setting: S. cerevisiae eIF2Bepsilon-R284H mutant growth.

We go through 44 compounds from PubChem BioAssay AID685 (PCMD, 2007).

The campaign covered roughly 30,000 compounds. About 80 (0.3%) were called active. The sample holds actives, similar compounds and a random draw of the others, so the mix is not that of the screen.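 The calls were made as follows: active = mutant and wild-type yeast strains alike exhibit over 30% growth inhibition; inconclusive = a strain exceeds 50% while the second remains under 30%; inactive = the rest.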

With `O=C(N/N=C/c1ccc(O)cc1)/C(=C/c1ccc([N+](=O)[O-])cc1)NC(=O)c1ccccc1`, the growth inhibition under setting [1] worked out at 15% and the growth inhibition (S. cerevisiae wild-type growth) was 5% (inactive).

As for `CN=C1SC(CC(=O)Nc2ccc(C(=O)O)cc2)C(=O)N1C` (stereo not drawn), the growth inhibition by setting is: under setting [1], 10.3%; (S. cerevisiae wild-type growth) 13.1% (inactive).

With `Cc1cccn2c(=O)c(/C=C(\C#N)S(=O)(=O)c3ccc(Cl)cc3)c(N3CCC(C(N)=O)CC3)nc12`, the growth inhibition is, setting by setting: under setting [1], 0%; (S. cerevisiae wild-type growth) 7.31% (inactive).

Regarding `COc1ccc2oc(C)c(NC(C)=O)c2c1`, the growth inhibition under setting [1] came out at -6.67% and the growth inhibition (S. cerevisiae wild-type growth) was 17.6% (inactive).

Consider `Cc1ccc(C(=O)CSc2nnc(Cn3nnc4ccccc43)n2C)cc1`, for which the growth inhibition was 3.7% under setting [1] and 16.7% (inactive) (S. cerevisiae wild-type growth).

As to `CC1CC2=C(CC1/C=N/NC(N)=S)C(C)(C)CCC2` (stereo not drawn), the growth inhibition under setting [1] was 41.9% and the growth inhibition (S. cerevisiae wild-type growth) is 30% (active).

As for `CCC(=O)N(Cc1ccccc1)c1ccccn1`, the growth inhibition reads like this: under setting [1], 15%; (S. cerevisiae wild-type growth) 1.54% (inactive).

In the case of `O=C(c1ccc(Cl)c(Cl)c1)N1CCCC1`, the growth inhibition under setting [1] amounted to 8.89% and the growth inhibition (S. cerevisiae wild-type growth) was 28.3% (inactive).

Take `COc1ccc(C2CC(=O)n3c(nc4ccccc43)S2)cc1OC` (stereo not drawn): the growth inhibition runs as follows: under setting [1], -2.13%; (S. cerevisiae wild-type growth) 32% (inactive).

On to `COC(=O)c1ccccc1NC(=O)CN(Cc1ccc(Cl)cc1)S(C)(=O)=O`, for which the growth inhibition is 6.98% under setting [1] and 4.14% (inactive) (S. cerevisiae wild-type growth).

For `Cc1cc(=O)[nH]c(SCC(=O)N2c3ccccc3CC2C)n1` (stereo not drawn), the growth inhibition was 3.57% under setting [1] and 4.67% (inactive) (S. cerevisiae wild-type growth).

As for `CCOC(=O)C1=C(CSc2nccn2C)NC(=O)NC1c1ccc(OC)cc1` (stereo not drawn), the growth inhibition by setting is: under setting [1], 5.26%; (S. cerevisiae wild-type growth) 17.1% (inactive).

For `COc1ccc(-c2cc(C)nc3nc(N)nn23)cc1`, the growth inhibition is, setting by setting: under setting [1], 13.3%; (S. cerevisiae wild-type growth) 1.72% (inactive).

As for `O=C(Nc1ccc(Cl)cc1)c1cc2nc(C3CC3)cc(C(F)(F)F)n2n1`, the growth inhibition reads like this: under setting [1], -4.05%; (S. cerevisiae wild-type growth) 1.92% (inactive).

For `CCSc1ccccc1C(=O)NCc1ccc(OC)cc1`, the growth inhibition under setting [1] is 10.3% and the growth inhibition (S. cerevisiae wild-type growth) is 2.69% (inactive).

Regarding `Cc1nnc(SCC(=O)NC(=O)NC2CCCC2)n1N`, the growth inhibition reads like this: under setting [1], 17.4%; (S. cerevisiae wild-type growth) 24.3% (inactive).

With `Cc1ccc(OCCCC(=O)Nc2ccc(N3CCOCC3)cc2)cc1`, the growth inhibition by setting is: under setting [1], -14.3%; (S. cerevisiae wild-type growth) 12.7% (inactive).

For `CCc1cc(Br)ccc1NC(=O)C1CCCO1` (stereo not drawn), the growth inhibition runs as follows: under setting [1], 18.5%; (S. cerevisiae wild-type growth) -7.78% (inactive).

On to `O=C(Nc1ccccc1-c1nnn(CC(=O)N2CCCc3ccccc32)n1)c1cccc(Cl)c1`, for which the growth inhibition was 4.35% under setting [1] and -12.9% (inactive) (S. cerevisiae wild-type growth).

Take `CC1CCC2(CC1)NC(=O)N(CC(=O)c1cccn1C)C2=O` (stereo not drawn): the growth inhibition is -4.76% under setting [1] and 3% (inactive) (S. cerevisiae wild-type growth).

As to `O=C(NCCCCCCNC(=O)NCc1ccco1)NCc1ccco1`, the growth inhibition runs as follows: under setting [1], 24.3%; (S. cerevisiae wild-type growth) 17.8% (inactive).

`COc1ccc(CN(Cc2ccco2)S(=O)(=O)c2ccc(S(=O)(=O)N3CCCC3)cc2)cc1`: the growth inhibition was -2.56% under setting [1] and 16.6% (inactive) (S. cerevisiae wild-type growth).

With `CCN(CC)S(=O)(=O)c1ccc2c3c(cccc13)C(=O)S2`, the growth inhibition by setting is: under setting [1], -4.76%; (S. cerevisiae wild-type growth) 16.2% (inactive).

Regarding `CCOC(=O)c1ccc(N2C(=O)CC(Sc3nc(O)c(CC)c(=O)[nH]3)C2=O)cc1` (stereo not drawn), the growth inhibition under setting [1] was found to be 0% and the growth inhibition (S. cerevisiae wild-type growth) is -8% (inactive).

For the compound `Cc1ccc(C(=O)N2CCCC2)c(F)c1F`, the growth inhibition was 20% under setting [1] and 0.21% (inactive) (S. cerevisiae wild-type growth).

For `O=C(CCS(=O)(=O)c1cccc2nsnc12)N1CCN(c2ccccc2F)CC1`, the growth inhibition by setting is: under setting [1], 12.5%; (S. cerevisiae wild-type growth) 11.5% (inactive).

Take `CC(C)(CNC(=O)c1cc(=O)[nH]c2ccccc12)N1CCOCC1`: the growth inhibition reads like this: under setting [1], -23.8%; (S. cerevisiae wild-type growth) -1.08% (inactive).

On to `CCCc1nc2sc3c(c2c(=O)n1NC(=O)CCCl)CCCC3`, for which the growth inhibition reads like this: under setting [1], 9.3%; (S. cerevisiae wild-type growth) -7.93% (inactive).

On to `CCOc1ccc(S(=O)(=O)Nc2ccc(S(=O)(=O)Nc3cc(OC)ccc3OC)cc2)cc1`, for which the growth inhibition is, setting by setting: under setting [1], 6.38%; (S. cerevisiae wild-type growth) 5.67% (inactive).

Take `COc1ccc(NC(=O)CC2COc3ccccc3O2)c(OC)c1` (stereo not drawn): the growth inhibition is 19.1% under setting [1] and 20% (inactive) (S. cerevisiae wild-type growth).

For `CCCCOc1ccc(C(=O)NCc2ccncc2)cc1`, the growth inhibition under setting [1] is 18.6% and the growth inhibition (S. cerevisiae wild-type growth) is 33.8% (inactive).

Consider `Cc1ccc(-c2cc(C(=O)NCC3CCCO3)c3ccccc3n2)o1` (stereo not drawn), for which the growth inhibition was -6.45% under setting [1] and 6.79% (inactive) (S. cerevisiae wild-type growth).

As for `CCOCCCNC(=O)c1c[nH]c2cc(C)ccc2c1=O`, the growth inhibition was -17.9% under setting [1] and 16.6% (inactive) (S. cerevisiae wild-type growth).

On to `Cn1c(Cn2nnc3ccccc32)nnc1SCC(=O)c1ccccc1F`, for which the growth inhibition was 16.2% under setting [1] and 4.07% (inactive) (S. cerevisiae wild-type growth).

Take `CCCCNC(=O)C1CCCN(S(=O)(=O)c2ccc(S(=O)(=O)NCC(C)C)cc2)C1` (stereo not drawn): the growth inhibition under setting [1] was 28.2% and the growth inhibition (S. cerevisiae wild-type growth) was 0.77% (inactive).

For the compound `Cc1ccc(-c2csc(NC(=O)Cc3cccs3)n2)cc1C`, the growth inhibition under setting [1] is 0% and the growth inhibition (S. cerevisiae wild-type growth) is 33.1% (inactive).

As for `CS(=O)(=O)N(CC(=O)N1CCN(c2ccc(F)cc2)CC1)C1CCCCC1`, the growth inhibition is, setting by setting: under setting [1], 4.76%; (S. cerevisiae wild-type growth) 3.1% (inactive).

As for `COC(=O)c1ccc(S(=O)(=O)c2ccc(C(=O)OC)s2)s1`, the growth inhibition is -35.1% under setting [1] and -57.5% (inactive) (S. cerevisiae wild-type growth).

Regarding `CC1=NN(/C(=N\c2nnc(C)s2)Nc2ccccc2)[C@H](c2ccc(C)cc2)S1`, the growth inhibition under setting [1] turned out to be -6.45% and the growth inhibition (S. cerevisiae wild-type growth) was 20.2% (inactive).

With `CC(=O)OC(C(=O)NC1CCCCC1)c1ccccc1` (stereo not drawn), the growth inhibition is 0% under setting [1] and 11% (inactive) (S. cerevisiae wild-type growth).

Consider `c1ccc(CSCCc2ccncc2)cc1`, for which the growth inhibition by setting is: under setting [1], 20%; (S. cerevisiae wild-type growth) 22.3% (inactive).

As to `CC(=O)c1cccc(NC(=O)Nc2ccc(C)cc2)c1`, the growth inhibition is 12.5% under setting [1] and -4.69% (inactive) (S. cerevisiae wild-type growth).

In the case of `CCCCOc1ccc(N(CC(=O)NCC2CCCO2)C(=O)CCC(=O)Nc2cc(C)ccn2)cc1` (stereo not drawn), the growth inhibition runs as follows: under setting [1], -6.45%; (S. cerevisiae wild-type growth) -28.3% (inactive).

As to `O=C(CN1CCOCC1)Nc1ccccc1`, the growth inhibition under setting [1] was determined as 12.8% and the growth inhibition (S. cerevisiae wild-type growth) is 11.2% (inactive).
